Results collected from several papers.
Compare with care: the assays were run in different laboratories.
Target: Mitogen-activated protein kinase kinase kinase 8 (MAP3K8, Homo sapiens, UniProt P41279)

CCCS(=O)(=O)Nc1ccc(F)c(C(=O)c2c[nH]c3ncc(-c4ccc(Cl)cc4)cc23)c1F — inhibition (enzyme activity; inhibitor; 1 µM): < 10%
Cc1sc(C(=O)NC2COC2)cc1-n1cc(NC(=O)Nc2c(F)cccc2Cl)cn1 — remaining activity (enzyme activity; inhibitor; 10 µM): 105%
CC(C)(C)c1nc(-c2cccc(NS(=O)(=O)c3c(F)cccc3F)c2F)c(-c2ccnc(N)n2)s1 — remaining activity (enzyme activity; inhibitor; radiometric; 1 µM): 85%
CS(=O)(=O)Nc1cccc(-c2csc(NC(=O)CSc3nc4nccnc4c(=O)n3CCc3ccccc3)n2)c1 — inhibition (enzyme activity; inhibitor; 10 µM): 4%
COc1cc2ncnc(Nc3ccc(Oc4ccccc4)cc3C)c2cc1OC — inhibition (enzyme activity; inhibitor; 1 µM): 33%
O=C(Nc1cnn(-c2csc(C(=O)NC3COC3)c2)c1)Nc1ccccc1Cl — remaining activity (enzyme activity; inhibitor; 5 µM): 92.7%
O=C(CSc1nc2nccnc2c(=O)n1CCc1ccccc1)Nc1nccs1 — inhibition (enzyme activity; inhibitor; 10 µM): 5%
CC(C)(C)c1nc2c(s1)c1nc(N)ncc1c1ccc(NS(=O)(=O)c3c(F)cccc3F)c(F)c12 — remaining activity (enzyme activity; inhibitor; radiometric; 1 µM): 93%
CC(C)(O)[C@H]1CC[C@H](Nc2ccc3ncc(-c4cccc(C(F)(F)F)c4)n3n2)CC1 — remaining activity (enzyme activity; inhibitor; 1 µM): 107%
CC/C(=N\NC(=O)NCc1cccc(O)c1)c1ccc(O)c(C)c1O — inhibition (enzyme activity; inhibitor; 0.1 µM): -1.8%
O=C1NC(=O)c2cc(Nc3ccc(F)cc3)c(Nc3ccc(F)cc3)cc21 — remaining signal (cell-free assay; 0.5 µM): 96.3%
CCOc1cc(-c2nncn2C)ccc1Nc1ncc2cc(C)nc(NCC(C)(C)C)c2n1 — inhibition (enzyme activity; inhibitor; FRET; 1 µM): < 15%
N#CCCc1ccc2c(c1)-c1[nH]c3ccc([N+](=O)[O-])cc3c1CC(=O)N2 — remaining signal (cell-free assay; 0.5 µM): 87.5%
COc1cc2ncnc(Nc3ccc(Oc4ccccc4)c(C)c3C)c2cc1OC — inhibition (enzyme activity; inhibitor; 1 µM): -8%
